Measurements pooled from the literature.
Lines come from different studies, so protocols differ.
Target: Serine/threonine-protein kinase MRCK alpha (CDC42BPA, Homo sapiens, UniProt Q5VT25)

For FC(F)(F)Oc1cccc(-c2cnc3ccc(-c4ccncc4)nn23)c1, the remaining binding was 69% (cell-free assay; competition with immobilised ligand; 5 µM).
With NS(=O)(=O)c1cc(NC(=O)Cc2ccccc2)ccc1Oc1cccc(Cl)c1 the remaining binding was 91% (cell-free assay; competition with immobilised ligand; 1 µM).
O=C(c1ccc(Nc2ncc(Cl)c(-c3ccc(Cl)s3)n2)cc1)N1CCC(N2CCCC2)CC1 gave a remaining binding of 53% (binding; competition with immobilised ligand; 1 µM).
With CN(CCCC(F)(F)F)c1nccc(-c2cnn3ncccc23)n1 the remaining binding was 100% (binding; 1 µM).
Cc1cc(NC(=O)c2cccc(S(F)(F)(F)(F)F)c2)cc(-n2ccn3nc(-c4cccnc4)cc23)c1 gave a remaining binding of 88.5% (cell-free assay; competition with immobilised ligand; 1 µM).
COc1ccnn2ncc(-c3ccnc(N(C)C)n3)c12 gave a remaining binding of 100% (binding; 1 µM).
Cc1noc([C@H]2C[C@@H](c3ccc(C(F)(F)F)cc3)CN(C(=O)N3CCS(=O)(=O)C3)C2)n1 gave a remaining binding of 100% (cell-free assay; competition with immobilised ligand; 1 µM).
With F[C@@H]1CCN(c2nccc(-c3cnn4ncccc34)n2)C1 the remaining binding was 100% (binding; 1 µM).
The remaining binding of COc1cnc(Nc2cccc(S(N)(=O)=O)c2)nc1N1CCN(c2ccccc2)C(=O)C1 is reported as 100% (binding; competition with immobilised ligand; 1 µM).
The remaining binding of O=C(c1ccc(Nc2ncc(Cl)c(-c3cc4ccccc4s3)n2)cc1)N1CCC(N2CCCC2)CC1 is reported as 14% (binding; competition with immobilised ligand; 1 µM).
COc1cnc(Nc2cccc(S(N)(=O)=O)c2)nc1N1CCN(c2ccccc2)CC1 gave a remaining binding of 97% (binding; competition with immobilised ligand; 1 µM).
With Cc1cc(-n2nc(Cc3cc(F)cc(C(F)(F)F)c3)nc2C)ccc1C(N)=O the remaining binding was 100% (cell-free assay; competition with immobilised ligand; 1 µM).
With c1cncc(-c2cccc(Nc3nccc(NC4CCCCC4)n3)c2)c1 the remaining binding was 100% (binding; competition with immobilised ligand; 10 µM).
With CC1CCCN1c1nccc(-c2cnn3ncccc23)n1 (stereo not shown) the remaining binding was 100% (binding; 1 µM).
With CS(=O)(=O)N1CCCC(NC(=O)[C@H](CCC2CCCCC2)NC(=O)c2ccc(CNc3ncnc4c3nnn4-c3ccccc3)cc2)C1 (stereo partly shown) the remaining binding was 100% (cell-free assay; competition with immobilised ligand; 0.1 µM).
With O=C(NCCCN1CCOCC1)c1ccc(Nc2ncc(Cl)c(-c3ccc(Cl)s3)n2)cc1 the remaining binding was 100% (binding; competition with immobilised ligand; 1 µM).
With O=C(NCC1CCOCC1)c1n[nH]cc1NC(=O)c1c(F)cccc1F the remaining binding was 100% (binding; competition with immobilised ligand; 1 µM).
With C[C@@]1(Cc2ccc(C#N)cc2)C(=O)N(c2cc(Cl)cc(Cl)c2)c2ncc(C(=O)NC3(c4nc(C5CCC5)no4)CC3)n21 the remaining binding was 100% (cell-free assay; competition with immobilised ligand; 1 µM).
N[C@@H]1CCN(c2nccc(-c3cnn4ncccc34)n2)C1 gave a remaining binding of 100% (binding; 1 µM).
The remaining binding of C=CC(=O)N1CCC(C(=O)NCC(=O)N2CCN(c3nc(-c4cnc(N)nc4C(F)F)nc(N4CCOCC4)n3)CC2)CC1 is reported as 100% (binding; competition with immobilised ligand; 1 µM).
c1cnn2ncc(-c3ccnc(N4CCC45COC5)n3)c2c1 gave a remaining binding of 100% (binding; 1 µM).
For CCC(=N\O)/C(C)=C/c1ccc(F)cc1, the remaining binding was 100% (cell-free assay; competition with immobilised ligand; 1 µM).
